Active and inactive are the calls of the source. The calls are words filed in the database; no cut-off is given here.
Experiments:
[1] = Cytotoxicity against HEL cells assessed as alteration in cell morphology by MTS assay; type: cell-based; conditions: human
Outline: (§1)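 Uninfected host cells (HEL or HeLa) exposed to compounds […]. The minimal cytotoxic concentration (MCC) is the lowest concentration causing a microscopically detectable change in normal cell morphology. CC50 is the concentration giving a 50% fall in cell viability by the colorimetric formazan-based MTS assay.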

[2] = Cytotoxicity against MDCK cells assessed as alteration in cell morphology by MTS assay; type: cell-based, Canis lupus familiaris; conditions: dog
Outline: (§2)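 Uninfected host cells were exposed to compound and examined under the microscope. MCC was the minimal compound concentration causing a microscopically detectable change in normal cell morphology.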

[3] = Cytotoxicity against MDCK cells assessed as decrease in cell viability by MTS assay; type: cell-based, Canis lupus familiaris; conditions: dog
Outline: (§3)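 Uninfected host cells were exposed to compound. CC50 was taken as the concentration giving a 50% fall in cell viability, measured by a colorimetric formazan-based MTS assay.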

[4] = Cytotoxicity against CRFK cells assessed as decrease in cell viability by MTS assay; type: cell-based, Felis catus; conditions: cat; outline: as §3
HEL = assay: Cytotoxicity against HEL cells assessed as decrease in cell viability upto 100 uM by MTS assay; type: cell-based; conditions: human
HeLa [5] = assay: Cytotoxicity against human HeLa cells assessed as decrease in cell viability upto 100 uM by MTS assay; type: functional, cell-based
Outline: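 Uninfected HeLa host cells were tested up to 100 μM. CC50 is the concentration causing a 50% drop in cell viability by colorimetric formazan-based MTS assay. Alternatively, MCC is the minimal concentration giving microscopically detectable alteration of normal cell morphology.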

Human respirovirus 3 = assay: Antiviral activity against Parainfluenza 3 virus infected in Vero cells assessed as inhibition of virus-induced cytopathic effect at 100 uM by MTS assay; type: functional, organism-based
Outline: (§4)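 Vero cell monolayers were infected with the virus in cell-based CPE assays. EC50 is the concentration giving 50% inhibition of virus-induced cytopathic effect, scored visually or by MTS formazan colorimetric cell-viability read-out. The highest concentration tested was 100 μM for most compounds and lower for a few.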

[6] = test system: Mammalian orthoreovirus 1; assay: Antiviral activity against Reovirus1 infected in Vero cells assessed as inhibition of virus-induced cytopathic effect at 100 uM by MTS assay; type: functional, organism-based; outline: as §4
Sindbis virus = assay: Antiviral activity against Sindbis virus infected in Vero cells assessed as inhibition of virus-induced cytopathic effect at 100 uM by MTS assay; type: functional, organism-based; outline: as §4
Feline coronavirus = assay: Antiviral activity against feline coronavirus infected in CRFK cells assessed as inhibition of virus-induced cytopathic effect at 100 uM by MTS assay; type: functional, organism-based
Felid alphaherpesvirus 1 = assay: Antiviral activity against feline herpes virus infected in CRFK cells assessed as inhibition of virus-induced cytopathic effect at 100 uM by MTS assay; type: functional, organism-based
Human alphaherpesvirus 1 = assay: Antiviral activity against HSV1 virus infected in HEL cells assessed as inhibition of virus-induced cytopathic effect at 100 uM by MTS assay; type: functional, organism-based
Human alphaherpesvirus 2 = assay: Antiviral activity against HSV2 virus infected in HEL cells assessed as inhibition of virus-induced cytopathic effect at 100 uM by MTS assay; type: functional, organism-based
Coxsackievirus B4 [7] = assay: Antiviral activity against Coxsackievirus B4 infected in HeLa cells assessed as inhibition of virus-induced cytopathic effect at 100 uM by MTS assay; type: functional, organism-based
Outline: (§5)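 HeLa cells were infected with the virus, and compounds were tested up to 100 μM. EC50 is the concentration that halves virus-induced cytopathic effect, read by visual CPE scoring or by MTS formazan colorimetric viability measurement.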

[8] = test system: Respiratory syncytial virus; assay: Antiviral activity against respiratory syncytial virus infected in HeLa cells assessed as inhibition of virus-induced cytopathic effect at 100 uM by MTS assay; type: functional, organism-based; outline: as §5
Coxsackievirus B4 [9] = assay: Antiviral activity against Coxsackievirus B4 infected in Vero cells assessed as inhibition of virus-induced cytopathic effect at 100 uM by MTS assay; type: functional, organism-based; outline: as §4
Punta Toro virus [10] = assay: Antiviral activity against Punta Toro virus infected in Vero cells assessed as inhibition of virus-induced cytopathic effect at 100 uM by MTS assay; type: functional, organism-based; outline: as §4
MDCK = assay: Cytotoxicity against MDCK cells assessed as decrease in cell viability upto 100 uM by MTS assay; type: cell-based, Canis lupus familiaris; conditions: dog
[11] = Cytotoxicity against african green monkey Vero cells assessed as alteration in cell morphology by MTS assay; type: cell-based; conditions: chlorocebus sabaeus; outline: as §2
HeLa [12] = assay: Cytotoxicity against human HeLa cells assessed as alteration in cell morphology by MTS assay; type: functional; outline: as §1
[13] = Cytotoxicity against CRFK cells assessed as decrease in cell viability upto 100 uM by MTS assay; type: cell-based, Felis catus; conditions: cat
Coxsackievirus B4 [14] = assay: Antiviral activity against Coxsackievirus B4 infected in Vero cells assessed as inhibition of virus-induced cytopathic effect by MTS assay; type: functional, organism-based; conditions: Enterovirus B
Outline: (§6)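 Vero cell monolayers infected with Coxsackie B4 virus or Punta Toro virus, with test compounds at up to 100 μM. EC50 is the concentration giving 50% inhibition of virus-induced cytopathic effect (CPE), scored visually or from cell viability by the colorimetric formazan-based MTS assay.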

Punta Toro virus [15] = assay: Antiviral activity against Punta Toro virus infected in Vero cells assessed as inhibition of virus-induced cytopathic effect by MTS assay; type: functional, organism-based; outline: as §6

| Compound | MCC [2] [µM] | CC50 [3] [µM] | CC50 [4] [µM] | Activity (HEL) | Activity (HeLa [5]) | Activity (Human respirovirus 3) | Activity [6] | Activity (Sindbis virus) | Activity (Feline coronavirus) | Activity (Felid alphaherpesvirus 1) | Activity (Human alphaherpesvirus 1) | Activity (Human alphaherpesvirus 2) | Activity (Coxsackievirus B4 [7]) | Activity [8] | Activity (Coxsackievirus B4 [9]) | Activity (Punta Toro virus [10]) | Activity (MDCK) | MCC [11] [µM] | Activity [13] | other results |
| --- | --- | --- | --- | --- | --- | --- | --- | --- | --- | --- | --- | --- | --- | --- | --- | --- | --- | --- | --- | --- |
| Nc1nc2c(ncn2COCCO)c(=O)[nH]1 [ACYCLOVIR] |  |  |  |  |  |  |  |  |  |  |  |  |  |  |  |  |  |  |  | MCC [1]: > 250 µM |
| CC(C)(C)C(=O)OCCN(Cn1cc(F)c(=O)[nH]c1=O)S(=O)(=O)c1ccccc1[N+](=O)[O-] | 4 | > 100 | 14 | Not Active | inactive | inactive | inactive | inactive | inactive | inactive | inactive | inactive | inactive | inactive | inactive | inactive |  |  |  |  |
| CCOC(=O)C1=C[C@@H](OC(CC)CC)[C@H](NC(C)=O)[C@@H](N)C1 [OSELTAMIVIR] | > 100 | > 100 |  |  |  |  |  |  |  |  |  |  |  |  |  |  |  |  |  |  |
| CC(C)(C)C(=O)OCCN(Cn1ccc(=O)[nH]c1=O)S(=O)(=O)c1ccc([N+](=O)[O-])cc1 |  |  | 49 | Not Active | inactive | inactive | inactive | inactive | inactive | inactive | inactive | inactive | inactive | inactive | inactive | inactive | Not Active |  |  |  |
| CC(C)(C)C(=O)OCCN(Cn1cc(F)c(=O)[nH]c1=O)S(=O)(=O)c1ccc([N+](=O)[O-])cc1 | 20 | 69 | 44 | Not Active | inactive | inactive | inactive | inactive | inactive | inactive | inactive | inactive | inactive | inactive | inactive | inactive |  |  |  |  |
| NC(=O)c1ncn([C@@H]2O[C@H](CO)[C@@H](O)[C@H]2O)n1 [RIBAVIRIN] | 100 | > 100 |  |  |  |  |  |  |  |  |  |  |  |  |  |  |  | > 250 |  | MCC (HeLa [12]): > 250 µM; MCC [1]: > 250 µM |
| CC(=O)Nc1ccc(S(=O)(=O)N(CCOC(=O)C(C)(C)C)Cn2cc(C)c(=O)[nH]c2=O)cc1 |  |  |  | Not Active | inactive | inactive | inactive | inactive | inactive | inactive | inactive | inactive | inactive | inactive | inactive | inactive | Not Active | 40 | Not Active |  |
| CC(=O)Nc1ccc(S(=O)(=O)N(CCOC(=O)C(C)(C)C)Cn2ccc(=O)[nH]c2=O)cc1 |  |  |  | Not Active | inactive | inactive | inactive | inactive | inactive | inactive | inactive | inactive | inactive | inactive | inactive | inactive | Not Active | 40 | Not Active |  |
| Cc1cn(CN(CCOC(=O)C(C)(C)C)S(=O)(=O)c2ccccc2[N+](=O)[O-])c(=O)[nH]c1=O |  |  |  | Not Active | inactive | inactive | inactive | inactive | inactive | inactive | inactive | inactive | inactive | inactive |  |  | Not Active |  | Not Active | EC50 (Coxsackievirus B4 [14]): 100 µM; EC50 (Punta Toro virus [15]): 100 µM |

From ChEMBL document CHEMBL1144203, “Synthesis and antiviral evaluation of acyclic azanucleosides developed from sulfanilamide as a lead structure” (Bioorg Med Chem, 2008)
